Measurements published in ChEMBL document CHEMBL1152678, “Synthesis of bis-Schiff bases of isatins and their antiglycation activity” (Bioorg Med Chem, 2009).
pIC50: −log10 of the molar value.

assay: Antiglycation activity assessed as inhibition of BSA-derived advance glycated end product formation after 9 days by spectrophotometry; assay type: physicochemical; conditions: not given; call rule not given here
Summary of the method: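 BSA (100 mg/ml) incubated with 14 mM methylglyoxal in 0.1 M phosphate buffer pH 7.4 containing NaN₃ (30 mM), aseptic, 37 °C for 9 days, with or without various concentrations of test compounds (DMSO stocks); triplicate samples. AGE-related fluorescence read; % inhibition = (1 − fluorescence of test/fluorescence of control) × 100.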

IC50	SMILES
Not Active	O=C1Nc2ccccc2/C1=N/N=C/c1ccc2ccccc2c1
Not Active	CCOc1ccc(/C=N/N=C2\C(=O)Nc3ccccc32)cc1
Not Active	O=C1Nc2ccccc2/C1=N/N=C/c1ccc(F)cc1
Not Active	Cc1ccc(O)c(/C=N/N=C2\C(=O)Nc3ccccc32)c1

The next lines start with the compound.

SMILES	IC50
COc1ccc(/C=N/N=C2\C(=O)Nc3ccc(Cl)cc32)cc1OC	Not Active
O=C1Nc2ccc(Cl)cc2/C1=N/N=C/c1ccc(F)cc1	Not Active
O=C1Nc2ccccc2/C1=N/N=C/c1ccc(Cl)c(Cl)c1	Not Active
O=C1Nc2c(Cl)ccc(Cl)c2/C1=N/N=C/c1ccccc1F	Not Active
O=C1Nc2ccc(Cl)cc2/C1=N/N=C/c1ccccc1O	Not Active
COc1cccc(/C=N/N=C2\C(=O)Nc3c(Cl)ccc(Cl)c32)c1O	Not Active

same assay, conditions: read-out: IC50

pIC50	SMILES
3.42	O=C1Nc2ccccc2/C1=N/N=C/c1cccc2ccccc12
3.44	O=C1Nc2ccccc2/C1=N/N=C/c1ccccc1F
3.39	CN(C)c1ccc(/C=N/N=C2\C(=O)Nc3ccccc32)cc1
3.45	COc1cccc(/C=N/N=C2\C(=O)Nc3ccccc32)c1O
3.61	O=C1Nc2ccccc2/C1=N/N=C/c1ccccc1[N+](=O)[O-]
3.35	O=C1Nc2ccccc2/C1=N/N=C/c1ccccc1O
3.20	O=C1Nc2ccccc2/C1=N/N=C/c1cc(Cl)ccc1O
3.38	CCOc1ccccc1/C=N/N=C1\C(=O)Nc2ccccc21
3.50	O=C1Nc2ccccc2/C1=N/N=C/c1ccc(O)cc1
3.20	O=C1Nc2ccccc2/C1=N/N=C/c1cccc(O)c1
3.34	COc1ccccc1/C=N/N=C1\C(=O)Nc2ccccc21
3.51	O=C1Nc2ccccc2/C1=N/N=C/c1cccc(Cl)c1

The remaining lines, values behind:

SMILES	pIC50
COc1ccc(/C=N/N=C2\C(=O)Nc3c(Cl)ccc(Cl)c32)cc1OC	3.44
O=C1Nc2ccc(Cl)cc2/C1=N/N=C/c1ccc(O)c(O)c1	3.33
O=C1Nc2ccccc2/C1=N/N=C/c1ccc([N+](=O)[O-])cc1	3.59
O=C1Nc2ccccc2/C1=N/N=C/c1ccc(O)c(O)c1	3.54
O=C1Nc2c(Cl)ccc(Cl)c2/C1=N/N=C/c1ccc2ccccc2c1	3.38
C[C@@H]1O[C@@H](OC[C@H]2O[C@@H](Oc3c(-c4ccc(O)c(O)c4)oc4cc(O)cc(O)c4c3=O)[C@H](O)[C@@H](O)[C@@H]2O)[C@H](O)[C@H](O)[C@H]1O [RUTIN]	3.53
